High-throughput results: PubChem, Sanford-Burnham Center for Chemical Genomics
Gli-Sufu antag – Gli-Sufu pathway antagonists, primary screen, luciferase luminescence, Sufu-KO-LIGHT cells, uHTS. Sufu-KO-LIGHT fibroblasts, Gli luciferase reporter luminescence. AID 588413, 2011. hit rate 0.74% among 340,000. inhibition, % at 5 µM;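 active means inhibition above about 55%, limit read from the data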
iPSC survival up – enhancers of single-cell hiPSC survival, primary screen, ATPlite luminescence | 100% = ROCK inhibitor wells, 0% = DMSO | survival enhancement, % at 20 µM | hit rate 0.044% among 360,000; in the data active means survival enhancement above about 18%;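 further: cells exposed to compounds for 16 hours before the ATP read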
TAG inh – inhibitors of triacylglycerol accumulation, primary screen, cell-based, uHTS, fluorescence, H9c2. H9c2 cells, Nile Red lipid (TAG) fluorescence; cells loaded with 200 µM oleic acid. inhibition, % at 12.5 µM. hit rate 0.66% among 230,000;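 active means pattern-corrected inhibition of lipid staining of at least 50% with the nuclear-stain viability signal not falling by more than 50%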
Jurkat NFkB inh – inhibitors of induced NF-kB luciferase reporter, primary screen, TCR NF-kB activation inhibitor project, cell-based, luminescence, uHTS; Jurkat, PMA/ionomycin-induced NF-kB luciferase reporter; inhibition, % at 4 µM; hit rate 0.53% among 330,000; AID 435003, 2010; in the data active means inhibition above about 50%
697 NFkB inh – inhibitors of PMA/ionomycin-induced NF-kB reporter, 697 cells, primary screen, B-cell NF-kB inhibitor project, cell-based, luminescence, uHTS; 697 B-cell NF-kB luciferase reporter, 16 h; inhibition, % at 4 µM; hit rate 0.33% among 330,000; AID 435022, 2010; in the data active means inhibition above about 35%
Hep lipid drop – inhibitors of hepatocyte lipid droplet formation, primary screen, imaging, high-throughput imaging, BODIPY stain. hit rate 0.4% among 240,000. inhibition, % at 6.5 µM. AID 1656, 2009. AML12 mouse hepatocytes, oleate lipid droplets;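 active means lipid droplet intensity inhibited by at least 50%, with more than 500 cells counted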
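Test system: AML12 mouse liver cells; schedule: overnight exposure; technique: high-content imaging of BODIPY-stained droplets and DAPI nuclei; read-out: % inhibition of corrected integrated BODIPY droplet signal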
697 NFkB conf – PMA/ionomycin-induced NF-kB reporter inhibitors, 697 retest, confirmation, B-cell NF-kB inhibitor project, cell-based, luminescence, single concentration | shares compounds with 697 NFkB inh | 697 B-cell NF-kB luciferase, 16 h | inhibition, % at 4 µM | hit rate 35% among 2,000 | AID 449746, 2010; in the data active means inhibition mostly above about 28%, no sharp cut-off; inactive means mostly below about 22%
Of the large screens only hits and unclear results are named; the others gave an inactive call (follow-up assays come after a bar, where shown). Rows were chosen to be rich in hits. Some 1.8% of all compounds tested hit in one or more screens of this group.

COC(=O)c1cc(NC(=O)Nc2cc(OC)ccc2OC)cc(C(=O)OC)c1	697 NFkB inh 39 (no result: TAG inh, Hep lipid drop) | 697 NFkB conf 34
COc1cc(/C(C)=N\NC(N)=S)cc(OC)c1OC	697 NFkB inh 40 (no result: TAG inh) | 697 NFkB conf 41
CN(C)c1ccc(C(CNS(=O)(=O)c2ccc([N+](=O)[O-])cc2)N2CCCC2)cc1 (stereo not drawn)	none (no result: Hep lipid drop)
COc1ccc(N(Cc2cc3ccccc3[nH]c2=O)S(=O)(=O)c2ccc(OC)cc2)cc1	none (no result: TAG inh)
O=C(CN1C(=O)c2ccccc2S1(=O)=O)c1ccccc1Cl	697 NFkB inh 54 (no result: Gli-Sufu antag) | 697 NFkB conf 37
CC(=O)Nc1cccc(NC(=O)c2cc(-c3cccnc3)nc3ccc(Br)cc23)c1	697 NFkB inh 41 (no result: TAG inh, Hep lipid drop) | 697 NFkB conf inactive
Cc1cc(=O)[nH]c(N/N=C/c2c[nH]c3ccccc23)n1	697 NFkB inh 36 | 697 NFkB conf inactive
Cn1c(N=Nc2ccccc2)nc2ccccc21	none (no result: TAG inh) | 697 NFkB conf inactive
O=C(Nc1cccc(-c2csc(Nc3cccc(C(F)(F)F)c3)n2)c1)c1ccccc1	none
Cc1nn(Cc2ccccc2Cl)c(C)c1C(=O)Nc1nnc(C2CC2)s1	none (no result: Hep lipid drop) | 697 NFkB conf inactive
C/C(=N\Nc1nncc2ccccc12)c1ccc(O)cc1	none (no result: TAG inh) | 697 NFkB conf inactive
O=C(O)c1cc(N/N=C/c2ccc3c(c2)OCO3)ccc1Cl	none
O=C(NCc1cccnc1)c1ccc(COc2ccc3c(c2)CCC3)o1	none (no result: TAG inh)
Cc1ccc(N=Nc2c(N)nn(-c3ccccc3)c2N)cc1	none | 697 NFkB conf inactive
O=C(CCN1C(=O)/C(=C\c2cccs2)SC1=S)NC1=NCCS1	none (no result: TAG inh)
O=C(CCCc1ccccc1)NCCS(=O)(=O)N1CCN(c2ccccc2F)CC1	none (no result: Hep lipid drop)
COc1ccc([N+](=O)[O-])cc1NC(=O)C1CCCO1 (stereo not drawn)	none (no result: TAG inh)
Oc1ccc(N=Nc2ccc3ccccc3c2)cc1	none (no result: TAG inh) | 697 NFkB conf inactive
O=C(Nc1cccc(Cl)c1)c1cccnn1	none (no result: TAG inh)
O=C(C=Cc1ccccc1)c1c[nH]c2ccccc2c1=O	none (no result: Jurkat NFkB inh, 697 NFkB inh, Hep lipid drop)
COc1ccc2cc3cc(C(=O)Nc4cc(OC)c(OC)c(OC)c4)oc3nc2c1	697 NFkB inh 37 | 697 NFkB conf inactive
CCOc1ccccc1N(CC(=O)N1CCN(Cc2ccccc2)CC1)S(=O)(=O)c1ccccc1	none (no result: Gli-Sufu antag, Jurkat NFkB inh, 697 NFkB inh, Hep lipid drop)
Nc1ccc2nc(-c3ccccc3)sc2c1	none | 697 NFkB conf inactive
Cc1ccc(S(=O)(=O)Nc2n[nH]nc2C(=O)NC2CCCCC2)cc1	none (no result: TAG inh)
Cc1cc(/C=C2\SC(=O)N(C)C2=O)c(C)n1-c1ccc(S(N)(=O)=O)cc1	none (no result: TAG inh)
CCOC(=O)c1c(N)sc(C(=O)Nc2ccc3c(c2)OCO3)c1C	none | 697 NFkB conf inactive
CC(C)C[C@H](NC(=O)c1nc[nH]c1C(=O)N1CCN(C(=O)OC(C)(C)C)CC1)C(=O)OC(C)(C)C	none | 697 NFkB conf inactive
COc1ccc(C(=O)N/N=C/c2sc(N3CCOCC3)nc2-c2ccccc2)cc1OC	697 NFkB inh 41 | 697 NFkB conf 32
CCc1ccc(/C=C2\SC(=S)N(CCCC(=O)Nc3ccccn3)C2=O)cc1	697 NFkB inh 76 (no result: Hep lipid drop) | 697 NFkB conf 58
Cc1c(CCO)c(=O)oc2n[nH]c(-c3ccccc3)c12	697 NFkB inh 35 | 697 NFkB conf 24
COCCNC(=O)/C(C#N)=C/c1ccc(-c2ccc(OC)cc2[N+](=O)[O-])o1	697 NFkB inh 35 (no result: Hep lipid drop) | 697 NFkB conf inactive
COc1ccccc1-c1nc(C#N)c(N2CCN(c3ccccc3)CC2)o1	697 NFkB inh 37 (no result: TAG inh) | 697 NFkB conf inactive
N/C(=N\OC(=O)CSc1ccccc1)c1ccc([N+](=O)[O-])cc1	none
